Measured values taken from ChEMBL document CHEMBL4265871, “Novel alkylated azoles as potent antifungals” (Eur J Med Chem, 2017).
In brackets after ≈: the same amount, converted by molar mass. Activity calls are given as the source filed them. The rule behind the calls is not given here.

Key:
[1] = Selectivity index, ratio of EC50 for toxicity in human BEAS2B cells to MIC50 for antifungal activity against ITC and FLC-susceptible Candida albicans ATCC MYA-2876; type: cell-based; conditions: BEAS-2B cells, read-out: Selectivity Index
In short: (§1)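 Ratio of the compound's EC50 against BEAS-2B cells to its MIC against the named C. albicans strain. […] For C. albicans strains other than ATCC 10231, trailing growth meant MIC-2 was taken, meaning 50% growth inhibition.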

[2] = Selectivity index, ratio of EC50 for toxicity in human A549 cells to MIC50 for antifungal activity against Candida albicans ATCC 64124; type: cell-based; conditions: read-out: Selectivity Index
In short: (§2)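 Selectivity index is the EC50 against the mammalian line (A549 or BEAS-2B) divided by the MIC against the given fungal strain.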

[3] = Selectivity index, ratio of EC50 for toxicity in human BEAS2B cells to MIC50 for antifungal activity against ITC and FLC-resistant Candida albicans ATCC 1237; type: cell-based; conditions: BEAS-2B cells, read-out: Selectivity Index; in short: as §2
[4] = test system: Pichia kudriavzevii; experiment: Antifungal activity against Candida krusei ATCC 6258 incubated for 48 hrs by modified CLSI M27-A3 protocol based method; type: functional; conditions: ATCC 6258, 48 h, read-out: MIC100
In short: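 For C. albicans ATCC 10231, C. krusei ATCC 6258 and C. parapsilosis ATCC 22019, MIC-0 was read, meaning complete growth inhibition. For azole controls, MIC-2 (50% growth inhibition) was reported instead. Caspofungin and voriconazole were tested here; other controls came from earlier work.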

[5] = Hemolytic activity in mouse erythrocytes assessed as hemolysis level at 7.8 ug/ml incubated for 1 hr at 37 degC; type: ADME, cell-based, Erythrocyte; conditions: read-out: Activity
In short: (§3)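 Mouse erythrocytes incubated 1 h at 37 °C with test agents over 1.95 to 125 µg/mL. Percent lysis is read for each concentration.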

[6] = test system: Nakaseomyces glabratus; experiment: Antifungal activity against Candida glabrata ATCC 2001 incubated for 48 hrs by modified CLSI M27-A3 protocol based method; type: functional; conditions: ATCC 2001, 48 h
[7] = Selectivity index, ratio of EC50 for toxicity in human A549 cells to MIC50 for antifungal activity against Candida glabrata ATCC 2001; type: cell-based; conditions: read-out: Selectivity Index; in short: as §2
[8] = test system: BEAS-2B; experiment: Toxicity in human BEAS2B cells assessed as cell viability at 15.6 ug/ml incubated for 24 hrs by resazurin dye based assay
[9] = Selectivity index, ratio of EC50 for toxicity in human BEAS2B cells to MIC50 for antifungal activity against ITC and FLC-susceptible Candida albicans ATCC MYA-2310; type: cell-based; conditions: BEAS-2B cells, read-out: Selectivity Index; in short: as §1
[10] = test system: Candida albicans; experiment: Antifungal activity against ITC and FLC-resistant Candida albicans ATCC MYA-90819 incubated for 48 hrs by modified CLSI M27-A3 protocol based method; type: functional; conditions: ATCC MYA-90819, 48 h
[11] = Selectivity index, ratio of […] for toxicity in human BEAS2B cells to MIC50 for antifungal activity against Aspergillus nidulans ATCC 38163; type: cell-based; conditions: BEAS-2B cells, read-out: Selectivity Index
[12] = Selectivity index, ratio of EC50 for toxicity in human BEAS2B cells to MIC50 for antifungal activity against ITC and FLC-resistant Candida albicans ATCC MYA-90819; type: cell-based; conditions: BEAS-2B cells, read-out: Selectivity Index; in short: as §1
[13] = Hemolytic activity in mouse erythrocytes assessed as hemolysis level at 3.9 ug/ml incubated for 1 hr at 37 degC; type: ADME, cell-based, Erythrocyte; conditions: read-out: Activity; in short: as §3
[14] = Hemolytic activity in mouse erythrocytes assessed as hemolysis level at 1.95 ug/ml incubated for 1 hr at 37 degC; type: ADME, cell-based, Erythrocyte; conditions: read-out: Activity; in short: as §3
[15] = test system: Aspergillus terreus; experiment: Antifungal activity against Aspergillus terreus ATCC MYA-3633 incubated for 48 hrs by CLSI M38-A2 protocol based method; type: functional; conditions: ATCC MYA-3633, 48 h, read-out: MIC100
[16] = test system: A549; experiment: Toxicity in human A549 cells assessed as cell viability at 15.6 ug/ml incubated for 24 hrs by resazurin dye based assay; conditions: a549, 24 h
[17] = test system: Candida albicans; experiment: Antifungal activity against ITC and FLC-resistant Candida albicans ATCC 1237 incubated for 48 hrs by modified CLSI M27-A3 protocol based method; type: functional; conditions: ATCC 1237, 48 h
In short: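 Because these Candida strains show trailing growth, MIC-2 was read, meaning 50% growth inhibition. Caspofungin and voriconazole were tested here; other controls came from earlier work.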

[18] = test system: Candida albicans; experiment: Fungistatic activity against Candida albicans ATCC 10231 at 1 times MIC incubated for 3 to 12 hrs by time kill assay; type: functional, organism-based
[19] = test system: Candida albicans; experiment: Fungistatic activity against Candida albicans ATCC 10231 at 0.5 times MIC incubated for 3 to 12 hrs by time kill assay; type: functional, organism-based
[20] = test system: Candida albicans; experiment: Fungicidal activity against Candida albicans ATCC 10231 assessed as reduction in microbial growth at 4 times MIC incubated for 9 hrs by time kill assay; type: functional
[21] = test system: Candida albicans; experiment: Induction of membrane permeabilization in Candida albicans ATCC 10231 at 1 to 4 times MIC incubated for 1 hr by propidium iodide staining based fluorescence microscopy; type: functional, organism-based
In short: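 C. albicans ATCC 10231 treated at 1× and 4× MIC and stained with propidium iodide, a membrane-impermeant dye, to detect membrane damage. Untreated cells, FLC (7.8 µg/mL) and KANB (C14) (7.8 µg/mL) serve as comparators.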

[22] = test system: Candida albicans; experiment: Effect on growth of Candida albicans ATCC 10231 assessed as increase in microbial growth at 0.5 times MIC incubated for 24 hrs by time kill assay; type: functional
[23] = test system: Candida albicans; experiment: Antifungal carryover activity against Candida albicans ATCC 10231 assessed as 25% reduction in colony counts at 0.5 to 4 times MIC
[24] = test system: Candida albicans; experiment: Fungistatic activity against Candida albicans ATCC 10231 assessed as reduction in microbial growth at 1 times MIC incubated for 24 hrs by time kill assay; type: functional
[25] = test system: Candida albicans; experiment: Antifungal activity against Candida albicans ATCC 10231 at 0.5 to 4 times MIC incubated for 3 to 24 hrs by time kill assay
[26] = test system: Candida albicans; experiment: Effect on sterol composition in Candida albicans ATCC 10231 assessed as ergosterol level at 0.125 ug/mL incubated for 10 mins by GC-MS analysis (reference value: 91.15%)
[27] = test system: Candida albicans; experiment: Effect on sterol composition in Candida albicans ATCC 10231 assessed as unknown sterol level at 0.125 ug/mL incubated for 10 mins by GC-MS analysis (reference value: 1.88 to 2.78%)
[28] = test system: Candida albicans; experiment: Effect on sterol composition in Candida albicans ATCC 64124 assessed as eburicol level at 1.95 ug/mL incubated for 10 mins by LC-MS analysis (reference value: 6.28%)
[29] = test system: Candida albicans; experiment: Effect on sterol composition in Candida albicans ATCC 64124 assessed as lanosterol level at 1.95 ug/mL incubated for 10 mins by LC-MS analysis (reference value: 29.38%)

| SMILES | selectivity ratio [1] | selectivity ratio [2] | selectivity ratio [3] | MIC [4] [µM] | hemolysis at 1 h, 7.8 ug/ml [5] [%] | MIC50 [6] [µM] | selectivity ratio [7] | viability [8] [%] | selectivity ratio [9] | MIC50 [10] [µM] | selectivity ratio [11] | selectivity ratio [12] | hemolysis at 1 h, 3.9 ug/ml [13] [%] | hemolysis at 1 h, 1.95 ug/ml [14] [%] | MIC [15] [µM] | viability [16] [%] | MIC50 [17] [µM] | Activity [18] | Activity [19] | Activity [21] | other results |
| --- | --- | --- | --- | --- | --- | --- | --- | --- | --- | --- | --- | --- | --- | --- | --- | --- | --- | --- | --- | --- | --- |
| CCCCCC(O)(Cn1cncn1)c1ccc(Cl)cc1Cl (centres undefined) | 32 | 17 | 16 | 1.5 (≈ 0.492 µg/mL) | 0 | 5.9 (≈ 1.94 µg/mL) | 17 | > 85 | 16 | 5.9 (≈ 1.94 µg/mL) | 65 | 16 | 0 | 0 | 11.9 (≈ 3.91 µg/mL) | > 85 | 5.9 (≈ 1.94 µg/mL) | – | – | – | – |
| CCCCC(O)(Cn1cncn1)c1ccc(Cl)cc1Cl (centres undefined) [HEXACONAZOLE] | 16 | 8 | 4 | 0.19 (≈ 0.0597 µg/mL) | 0 | 12.4 (≈ 3.9 µg/mL) | 8 | > 85 | 16 | 6.2 (≈ 1.95 µg/mL) | 130 | 16 | 0 | 0 | 3.1 (≈ 0.974 µg/mL) | > 85 | 24.8 (≈ 7.79 µg/mL) | – | – | – | – |
| CCCCCCC(O)(Cn1cncn1)c1ccc(F)cc1F (centres undefined) | 16 | 4 | 16 | 0.39 (≈ 0.121 µg/mL) | 0 | 12.6 (≈ 3.9 µg/mL) | 9 | – | 8 | 6.3 (≈ 1.95 µg/mL) | 65 | 16 | 0 | 0 | 25.2 (≈ 7.8 µg/mL) | – | 6.3 (≈ 1.95 µg/mL) | Active | Active | inactive | Activity [20]: >=2 log10CFU; Activity [22]: 1 log10CFU; Activity [23]: inactive; Activity [24]: 1 log10CFU; Activity [25]: Dose-dependent effect |
| CCCCCCC(O)(Cn1cncn1)c1ccc(Cl)cc1Cl (centres undefined) | 29 | 10 | 14 | 0.09 (≈ 0.0308 µg/mL) | 1.6 | 5.7 (≈ 1.95 µg/mL) | 10 | > 85 | 14 | 5.7 (≈ 1.95 µg/mL) | 58 | 14 | 0 | 0 | 11.4 (≈ 3.9 µg/mL) | > 85 | 5.7 (≈ 1.95 µg/mL) | Active | Active | inactive | Activity [26]: 49%; Activity [27]: 4.36 - 5.57%; Activity [22]: 1 log10CFU; Activity [28]: 47.97%; Activity [29]: 28.99%; Activity [23]: inactive; Activity [24]: 0.25 log10CFU; Activity [25]: Dose-dependent effect |
| CCCC(O)(Cn1cncn1)c1ccc(Cl)cc1Cl (centres undefined) | 16 | 8 | 4 | 0.2 (≈ 0.06 µg/mL) | – | 13 (≈ 3.9 µg/mL) | 8 | > 85 | 8 | 13 (≈ 3.9 µg/mL) | 16 | 8 | – | – | 13 (≈ 3.9 µg/mL) | > 85 | 26 (≈ 7.8 µg/mL) | – | – | – | – |
